From ChEMBL document CHEMBL1125757, “Design of potent protein kinase inhibitors using the bisubstrate approach” (J Med Chem, 1991)
Where a SMILES comes first, the peptide text is derived from it. The star is where a group is joined. X1 = CN(C)c1ccc(S(=O)(=O)*)c2ccccc12

Columns and labels:
Type in all cases: protein assay
[1] = target: T1, cAMP-dependent protein kinase (PKA) (Homo sapiens, UniProt P22694+P17612+P22612); assay: Displacement of ATP from protein kinase A (PKA)
Summary of the method: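 ATP-competition kinetics: Lineweaver-Burk plots at several inhibitor concentrations, with Ki taken from a secondary plot of apparent Km versus inhibitor concentration. Radiometric [γ-³²P]ATP phosphorylation assay in Tris/HCl pH 7.0 with MgCl2 5 mM and protein kinase A 1 μg, 30 °C, stopped with trichloroacetic acid. Run in triplicate.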

Protein kinase C (PKC) [2] = assay: Inhibition of protein kinase C (PKC)
Summary of the method: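 Reaction mix: protein kinase C (0.5 μg), histone IIIS 60 μg/mL, MgCl2 5 mM, CaCl2 0.5 mM, phosphatidylserine 50 μg/mL, diolein 5 μg/mL, [γ-³²P]ATP 10 μM, Tris/HCl pH 7.5, inhibitor at various concentrations. 30 °C for 7 min, stopped with TCA/BSA, precipitated twice, scintillation counting.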

Protein kinase C (PKC) [3] = assay: Displacement of ATP from protein kinase C (PKC)
Summary of the method: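 ATP-competition kinetics: Lineweaver-Burk plots at several inhibitor concentrations, with Ki taken from a secondary plot of apparent Km versus inhibitor concentration. Radiometric [γ-³²P]ATP assay in Tris/HCl pH 7.5 with MgCl2 5 mM, CaCl2 0.5 mM, phosphatidylserine 50 μg/mL, diolein 5 μg/mL and protein kinase C 0.5 μg. Run in triplicate.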

[4] = target: T1, cAMP-dependent protein kinase (PKA); assay: Inhibition of cAMP-dependent protein kinase (PKA).
Summary of the method: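 Protein kinase A (1 μg) with histone IIA 60 μg/mL, MgCl2 5 mM and [γ-³²P]ATP 10 μM (2000-4000 cpm/pmol) in Tris/HCl pH 7.0, inhibitor at various concentrations. 30 °C for 7 min, stopped with 12% TCA plus BSA carrier, reprecipitated, histone ³²P counted by scintillation.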

Compound	Ki [1] [µM]	IC50 (Protein kinase C (PKC) [2]) [µM]	Ki (Protein kinase C (PKC) [3]) [µM]	IC50 [4] [µM]
CC1CNCCN1S(=O)(=O)c1cccc2cnccc12.Cl.Cl (centres undefined)		6	6	
NCCNS(=O)(=O)c1cccc2cnccc12		7		2
O=S(=O)(c1cccc2cnccc12)N1CCNCC1		12		6

Now from value to compound:

Ki [1] [µM]	IC50 (Protein kinase C (PKC) [2]) [µM]	Ki (Protein kinase C (PKC) [3]) [µM]	IC50 [4] [µM]	Compound
0.004	0.3	0.1	0.003	N=C(N)NCCC[C@H](NC(=O)[C@H](CCCNC(=N)N)NC(=O)[C@H](CCCNC(=N)N)NC(=O)[C@H](CCCNC(=N)N)NC(=O)[C@H](CCCNC(=N)N)NC(=O)[C@H](CCCNC(=N)N)NC(=O)[C@H](CO)NC(=O)CCNCCNS(=O)(=O)c1cccc2cnccc12)C(=O)O
	> 75		> 75	C[C@H](NC(=O)[C@H](C)NS(=O)(=O)c1ccc(N(C)C)c2ccccc12)C(=O)N[C@@H](C)C(=O)N[C@@H](CCCN=C(N)N)C(=O)N[C@@H](CCCN=C(N)N)C(=O)N[C@@H](CCCN=C(N)N)C(=O)N[C@@H](CCCN=C(N)N)C(=O)O (X1-AAARRRR-OH)
	20		2	COC(=O)CCNCCNS(=O)(=O)c1cccc2cnccc12
